Experimental data as given in ChEMBL document CHEMBL3232879, “4,5,6,7-Tetrahydro-isoxazolo-[4,5-c]-pyridines as a new class of cytotoxic Hsp90 inhibitors” (Eur J Med Chem, 2014).

Columns and labels:
Histone deacetylase 5 = Histone deacetylase 5 (Homo sapiens, UniProt Q9UQL6); assay: Inhibition of human HDAC-5 using RHKK(Ac) as substrate
Histone deacetylase 11 = molecular target: T1, Histone deacetylase 11 (Homo sapiens, UniProt Q96DB2); assay: Inhibition of human HDAC-11 using RHKK(Ac) as substrate
T1 sequence (Q96DB2 whole entry): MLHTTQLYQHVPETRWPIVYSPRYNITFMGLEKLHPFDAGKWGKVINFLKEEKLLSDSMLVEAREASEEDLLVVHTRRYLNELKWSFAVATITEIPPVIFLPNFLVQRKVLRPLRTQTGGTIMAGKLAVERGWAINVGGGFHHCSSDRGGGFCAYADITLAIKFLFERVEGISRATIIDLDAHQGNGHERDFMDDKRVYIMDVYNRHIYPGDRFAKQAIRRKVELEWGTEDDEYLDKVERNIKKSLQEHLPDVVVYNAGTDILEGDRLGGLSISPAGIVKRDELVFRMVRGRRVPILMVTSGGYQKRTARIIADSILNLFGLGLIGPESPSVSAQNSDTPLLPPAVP

[1] = molecular target: Heat shock protein HSP 90-alpha (Homo sapiens, UniProt P07900); assay: Displacement of GM-FTC from Hsp90-alpha (unknown origin) after 4 hrs by fluorescence polarization assay
[2] = molecular target: Histone deacetylase 3/Nuclear receptor corepressor 2 (HDAC3/NCoR2) (Homo sapiens, UniProt O15379); assay: Inhibition of human HDAC-3/NCOR-2 using RHKK(Ac) as substrate; type: protein-complex assay
Histone deacetylase 3/Nuclear receptor corepressor 2 (HDAC3/NCoR2), sequence (O15379 whole entry): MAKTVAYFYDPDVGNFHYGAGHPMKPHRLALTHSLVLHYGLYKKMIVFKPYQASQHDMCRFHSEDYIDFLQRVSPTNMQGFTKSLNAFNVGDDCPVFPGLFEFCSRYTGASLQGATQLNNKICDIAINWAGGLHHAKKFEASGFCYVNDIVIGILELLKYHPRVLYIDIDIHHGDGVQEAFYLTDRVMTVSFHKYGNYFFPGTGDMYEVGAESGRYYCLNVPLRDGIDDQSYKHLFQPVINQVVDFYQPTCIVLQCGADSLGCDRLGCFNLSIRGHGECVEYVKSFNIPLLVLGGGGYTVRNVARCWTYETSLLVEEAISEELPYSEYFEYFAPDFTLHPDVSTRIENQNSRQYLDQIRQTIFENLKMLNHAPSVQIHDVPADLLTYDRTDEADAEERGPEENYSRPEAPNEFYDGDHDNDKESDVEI
Histone deacetylase 3/Nuclear receptor corepressor 2 (HDAC3/NCoR2), sequence (Q9Y618 whole entry, further chain): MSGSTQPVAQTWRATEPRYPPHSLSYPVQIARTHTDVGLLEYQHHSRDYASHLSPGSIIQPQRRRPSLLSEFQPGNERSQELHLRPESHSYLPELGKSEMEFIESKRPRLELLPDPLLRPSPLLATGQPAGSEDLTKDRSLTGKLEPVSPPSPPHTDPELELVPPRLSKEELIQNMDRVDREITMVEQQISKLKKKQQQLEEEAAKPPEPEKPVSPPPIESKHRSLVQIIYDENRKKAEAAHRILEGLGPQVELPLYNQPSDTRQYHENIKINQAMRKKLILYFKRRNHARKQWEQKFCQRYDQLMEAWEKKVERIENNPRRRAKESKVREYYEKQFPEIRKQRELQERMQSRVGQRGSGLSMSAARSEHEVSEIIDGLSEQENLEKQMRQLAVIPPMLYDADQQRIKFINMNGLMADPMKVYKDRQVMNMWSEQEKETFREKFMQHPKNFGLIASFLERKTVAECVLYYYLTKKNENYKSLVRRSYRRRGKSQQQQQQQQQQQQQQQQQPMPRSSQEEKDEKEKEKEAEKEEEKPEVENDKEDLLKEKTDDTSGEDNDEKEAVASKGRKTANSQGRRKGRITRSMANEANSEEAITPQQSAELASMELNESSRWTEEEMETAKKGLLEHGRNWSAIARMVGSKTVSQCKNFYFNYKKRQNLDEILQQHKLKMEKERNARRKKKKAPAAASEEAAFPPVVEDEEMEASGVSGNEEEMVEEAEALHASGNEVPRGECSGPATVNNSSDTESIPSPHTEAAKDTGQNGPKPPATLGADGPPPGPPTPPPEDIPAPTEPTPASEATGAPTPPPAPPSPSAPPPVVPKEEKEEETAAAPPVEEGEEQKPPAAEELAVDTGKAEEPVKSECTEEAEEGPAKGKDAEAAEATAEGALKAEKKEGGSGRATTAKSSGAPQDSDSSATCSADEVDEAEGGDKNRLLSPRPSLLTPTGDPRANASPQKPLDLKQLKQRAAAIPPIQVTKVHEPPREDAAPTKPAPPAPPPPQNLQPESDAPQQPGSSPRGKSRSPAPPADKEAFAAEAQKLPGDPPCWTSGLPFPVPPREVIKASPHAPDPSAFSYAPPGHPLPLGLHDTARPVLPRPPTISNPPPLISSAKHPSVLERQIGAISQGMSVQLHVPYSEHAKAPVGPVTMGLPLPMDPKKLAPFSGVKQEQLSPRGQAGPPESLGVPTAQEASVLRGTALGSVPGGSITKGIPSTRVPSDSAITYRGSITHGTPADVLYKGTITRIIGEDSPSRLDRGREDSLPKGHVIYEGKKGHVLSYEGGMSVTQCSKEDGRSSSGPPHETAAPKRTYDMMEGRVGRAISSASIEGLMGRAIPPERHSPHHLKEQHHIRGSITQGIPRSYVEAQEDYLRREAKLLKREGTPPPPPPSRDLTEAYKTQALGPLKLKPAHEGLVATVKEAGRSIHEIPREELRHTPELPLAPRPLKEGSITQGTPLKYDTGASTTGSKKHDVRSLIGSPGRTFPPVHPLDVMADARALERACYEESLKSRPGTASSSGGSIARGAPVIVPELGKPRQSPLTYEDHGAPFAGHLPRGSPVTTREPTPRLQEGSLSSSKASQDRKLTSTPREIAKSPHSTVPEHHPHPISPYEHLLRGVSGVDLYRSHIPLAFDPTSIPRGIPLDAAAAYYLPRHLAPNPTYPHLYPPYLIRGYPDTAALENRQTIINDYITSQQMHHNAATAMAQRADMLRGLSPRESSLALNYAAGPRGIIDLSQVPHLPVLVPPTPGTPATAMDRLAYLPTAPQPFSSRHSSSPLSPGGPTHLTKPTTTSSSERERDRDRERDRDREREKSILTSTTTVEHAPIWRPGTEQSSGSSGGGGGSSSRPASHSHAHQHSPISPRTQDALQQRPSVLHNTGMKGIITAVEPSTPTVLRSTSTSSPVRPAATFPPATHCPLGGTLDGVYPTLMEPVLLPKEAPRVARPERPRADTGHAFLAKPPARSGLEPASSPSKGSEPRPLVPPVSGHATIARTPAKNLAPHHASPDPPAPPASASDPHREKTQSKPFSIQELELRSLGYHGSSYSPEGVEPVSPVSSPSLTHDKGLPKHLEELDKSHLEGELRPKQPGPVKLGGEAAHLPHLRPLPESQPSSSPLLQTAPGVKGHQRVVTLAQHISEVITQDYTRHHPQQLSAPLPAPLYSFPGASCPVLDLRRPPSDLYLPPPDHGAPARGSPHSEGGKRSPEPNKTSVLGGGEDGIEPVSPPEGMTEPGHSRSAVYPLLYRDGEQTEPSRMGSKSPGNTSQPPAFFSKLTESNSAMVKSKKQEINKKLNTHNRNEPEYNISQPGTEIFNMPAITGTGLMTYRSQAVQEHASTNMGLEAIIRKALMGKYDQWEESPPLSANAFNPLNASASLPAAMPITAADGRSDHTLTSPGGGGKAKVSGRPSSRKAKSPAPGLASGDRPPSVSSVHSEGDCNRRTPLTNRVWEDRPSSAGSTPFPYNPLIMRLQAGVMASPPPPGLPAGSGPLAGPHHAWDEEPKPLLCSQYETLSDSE

Histone deacetylase 4 = Histone deacetylase 4 (Homo sapiens, UniProt P56524); assay: Inhibition of human HDAC-4 using RHKK(Ac) as substrate
Histone deacetylase 4, sequence (P56524 whole entry): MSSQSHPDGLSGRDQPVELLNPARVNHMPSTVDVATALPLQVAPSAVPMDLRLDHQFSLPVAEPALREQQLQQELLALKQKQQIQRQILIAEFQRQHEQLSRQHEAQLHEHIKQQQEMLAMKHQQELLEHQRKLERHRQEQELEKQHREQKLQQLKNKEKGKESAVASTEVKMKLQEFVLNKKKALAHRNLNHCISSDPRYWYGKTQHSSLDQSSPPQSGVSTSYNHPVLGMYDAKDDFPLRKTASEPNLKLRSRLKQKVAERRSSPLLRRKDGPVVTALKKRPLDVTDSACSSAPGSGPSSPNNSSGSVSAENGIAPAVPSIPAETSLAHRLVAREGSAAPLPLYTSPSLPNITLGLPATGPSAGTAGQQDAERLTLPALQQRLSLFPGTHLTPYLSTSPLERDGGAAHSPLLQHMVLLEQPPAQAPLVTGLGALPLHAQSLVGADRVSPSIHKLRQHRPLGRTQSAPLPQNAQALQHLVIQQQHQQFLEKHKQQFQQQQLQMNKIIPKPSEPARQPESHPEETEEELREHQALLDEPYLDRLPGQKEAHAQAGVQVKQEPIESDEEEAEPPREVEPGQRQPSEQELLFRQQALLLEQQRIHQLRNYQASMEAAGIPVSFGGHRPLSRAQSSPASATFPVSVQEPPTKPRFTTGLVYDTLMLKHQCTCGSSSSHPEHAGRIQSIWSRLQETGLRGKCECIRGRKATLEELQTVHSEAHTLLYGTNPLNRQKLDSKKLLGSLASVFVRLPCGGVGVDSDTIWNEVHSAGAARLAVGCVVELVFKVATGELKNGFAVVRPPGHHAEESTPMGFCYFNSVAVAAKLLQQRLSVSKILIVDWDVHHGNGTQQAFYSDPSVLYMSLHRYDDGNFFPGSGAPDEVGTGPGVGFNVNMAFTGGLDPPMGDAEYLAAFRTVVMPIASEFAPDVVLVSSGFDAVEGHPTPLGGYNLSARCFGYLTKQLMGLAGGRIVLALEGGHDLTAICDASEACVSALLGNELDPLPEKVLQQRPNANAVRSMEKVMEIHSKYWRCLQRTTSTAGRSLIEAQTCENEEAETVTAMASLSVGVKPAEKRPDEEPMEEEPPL

NCI-H460 = assay: Cytotoxicity against human NCI-H460 cells assessed as growth inhibition after 72 hrs by sulforhodamine B assay; type: functional, cell-based; conditions: NCI-H460, 72 h
Method in brief: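 Log-phase NCI-H460 cells seeded, drug added 24 h later, exposed 72 h. Survival read by sulforhodamine B staining. IC50 fitted by curve analysis as the concentration halving cell number relative to untreated controls.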

Histone deacetylase 8 = molecular target: T2, Histone deacetylase 8 (Homo sapiens, UniProt Q9BY41); assay: Inhibition of human HDAC-8 using RHK(Ac)K(Ac) as substrate
T2 sequence (Q9BY41 whole entry): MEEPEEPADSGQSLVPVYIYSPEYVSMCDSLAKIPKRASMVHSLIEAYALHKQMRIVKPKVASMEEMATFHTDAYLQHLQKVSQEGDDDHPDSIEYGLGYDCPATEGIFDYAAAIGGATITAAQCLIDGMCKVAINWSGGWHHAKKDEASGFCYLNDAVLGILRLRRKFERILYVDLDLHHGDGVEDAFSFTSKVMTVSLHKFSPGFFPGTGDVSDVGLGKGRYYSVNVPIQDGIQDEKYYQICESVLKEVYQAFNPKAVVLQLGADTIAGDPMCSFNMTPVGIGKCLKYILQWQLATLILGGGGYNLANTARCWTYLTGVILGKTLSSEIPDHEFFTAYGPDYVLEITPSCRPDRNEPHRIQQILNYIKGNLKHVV

Histone deacetylase 2 = Histone deacetylase 2 (Homo sapiens, UniProt Q92769); assay: Inhibition of human HDAC-2 using RHKK(Ac) as substrate
Histone deacetylase 2, sequence (Q92769 whole entry): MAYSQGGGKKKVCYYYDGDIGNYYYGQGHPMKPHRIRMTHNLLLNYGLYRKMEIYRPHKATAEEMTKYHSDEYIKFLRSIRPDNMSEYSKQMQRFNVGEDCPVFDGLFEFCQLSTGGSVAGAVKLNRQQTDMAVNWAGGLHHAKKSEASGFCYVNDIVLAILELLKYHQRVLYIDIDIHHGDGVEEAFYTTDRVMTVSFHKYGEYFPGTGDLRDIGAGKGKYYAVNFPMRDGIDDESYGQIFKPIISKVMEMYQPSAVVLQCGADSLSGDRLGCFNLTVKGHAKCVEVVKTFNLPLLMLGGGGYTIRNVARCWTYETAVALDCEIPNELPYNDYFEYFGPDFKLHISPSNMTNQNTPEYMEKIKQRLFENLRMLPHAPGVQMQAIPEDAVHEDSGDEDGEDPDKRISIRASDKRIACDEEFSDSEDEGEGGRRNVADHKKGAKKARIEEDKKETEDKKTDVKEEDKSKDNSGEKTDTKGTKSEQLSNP

Histone deacetylase 7 = molecular target: T3, Histone deacetylase 7 (Homo sapiens, UniProt Q8WUI4); assay: Inhibition of human HDAC-7 using RHKK(Ac) as substrate
T3 sequence (Q8WUI4 whole entry): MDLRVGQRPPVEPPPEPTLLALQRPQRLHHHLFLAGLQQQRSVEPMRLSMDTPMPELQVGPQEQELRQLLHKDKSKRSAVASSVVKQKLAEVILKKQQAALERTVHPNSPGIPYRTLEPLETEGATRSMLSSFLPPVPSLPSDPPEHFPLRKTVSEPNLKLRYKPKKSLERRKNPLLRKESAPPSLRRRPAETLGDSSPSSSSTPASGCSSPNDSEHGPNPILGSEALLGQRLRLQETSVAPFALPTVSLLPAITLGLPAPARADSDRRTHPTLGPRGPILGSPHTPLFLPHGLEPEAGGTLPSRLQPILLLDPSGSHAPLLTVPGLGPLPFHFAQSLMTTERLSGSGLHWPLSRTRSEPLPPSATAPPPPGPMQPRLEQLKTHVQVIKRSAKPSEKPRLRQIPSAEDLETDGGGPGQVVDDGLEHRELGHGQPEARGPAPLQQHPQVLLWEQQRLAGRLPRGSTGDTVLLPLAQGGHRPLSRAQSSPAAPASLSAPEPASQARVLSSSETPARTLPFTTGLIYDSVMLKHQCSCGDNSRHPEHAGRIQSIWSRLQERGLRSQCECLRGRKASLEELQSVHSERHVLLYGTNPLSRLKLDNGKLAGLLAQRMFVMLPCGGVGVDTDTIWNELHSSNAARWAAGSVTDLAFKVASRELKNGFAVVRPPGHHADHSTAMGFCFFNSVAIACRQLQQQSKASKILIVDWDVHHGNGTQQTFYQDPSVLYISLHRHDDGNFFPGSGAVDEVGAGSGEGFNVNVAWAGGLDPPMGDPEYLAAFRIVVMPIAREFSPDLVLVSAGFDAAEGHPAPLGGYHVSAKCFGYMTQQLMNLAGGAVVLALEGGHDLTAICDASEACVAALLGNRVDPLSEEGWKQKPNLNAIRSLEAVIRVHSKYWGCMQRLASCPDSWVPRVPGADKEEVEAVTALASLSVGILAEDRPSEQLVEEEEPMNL

Histone deacetylase 1 = Histone deacetylase 1 (Homo sapiens, UniProt Q13547); assay: Inhibition of human HDAC-1 using RHKK(Ac) as substrate
Histone deacetylase 1, sequence (Q13547 whole entry): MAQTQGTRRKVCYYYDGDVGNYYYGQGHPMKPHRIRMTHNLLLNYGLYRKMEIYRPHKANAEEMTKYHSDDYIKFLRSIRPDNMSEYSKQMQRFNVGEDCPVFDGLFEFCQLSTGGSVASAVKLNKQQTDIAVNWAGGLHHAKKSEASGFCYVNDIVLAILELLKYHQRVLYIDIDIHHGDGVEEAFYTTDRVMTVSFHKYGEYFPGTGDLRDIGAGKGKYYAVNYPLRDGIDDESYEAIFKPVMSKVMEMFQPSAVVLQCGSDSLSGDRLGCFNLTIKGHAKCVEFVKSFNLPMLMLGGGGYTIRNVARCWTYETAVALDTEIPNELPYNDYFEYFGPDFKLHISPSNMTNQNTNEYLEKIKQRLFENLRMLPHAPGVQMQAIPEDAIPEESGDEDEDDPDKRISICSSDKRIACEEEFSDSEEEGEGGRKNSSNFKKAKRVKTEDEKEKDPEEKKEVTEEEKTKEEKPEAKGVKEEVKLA

[3] = molecular target: T4, Polyamine deacetylase HDAC10 (Homo sapiens, UniProt Q969S8); assay: Inhibition of human HDAC-10 using RHKK(Ac) as substrate
T4 sequence (Q969S8 whole entry): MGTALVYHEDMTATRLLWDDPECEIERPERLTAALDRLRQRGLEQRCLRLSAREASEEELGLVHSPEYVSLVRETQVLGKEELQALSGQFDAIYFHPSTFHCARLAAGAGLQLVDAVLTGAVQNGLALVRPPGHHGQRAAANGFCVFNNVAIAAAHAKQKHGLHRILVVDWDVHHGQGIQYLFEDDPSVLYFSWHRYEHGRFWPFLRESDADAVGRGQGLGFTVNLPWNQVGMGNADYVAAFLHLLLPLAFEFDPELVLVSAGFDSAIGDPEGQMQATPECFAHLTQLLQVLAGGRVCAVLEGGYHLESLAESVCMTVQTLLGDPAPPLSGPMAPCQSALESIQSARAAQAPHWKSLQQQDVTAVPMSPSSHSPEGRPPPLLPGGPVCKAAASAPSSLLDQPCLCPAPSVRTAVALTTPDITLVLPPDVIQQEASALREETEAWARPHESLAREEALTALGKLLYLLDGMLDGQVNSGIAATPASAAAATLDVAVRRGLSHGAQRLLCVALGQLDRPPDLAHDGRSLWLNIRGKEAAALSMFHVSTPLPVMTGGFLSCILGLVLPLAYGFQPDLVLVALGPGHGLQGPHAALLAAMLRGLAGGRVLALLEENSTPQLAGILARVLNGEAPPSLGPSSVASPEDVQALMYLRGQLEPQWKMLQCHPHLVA

Structure (SMILES): CC(C)c1cc(C(=O)N2CCc3onc(C(=O)NCCCCCCC(=O)NO)c3C2)c(O)cc1O
- IC50 (Histone deacetylase 5): 1580 nM
- IC50 (Histone deacetylase 11): 521 nM
- IC50 [1]: 33 nM
- IC50 [2]: 4230 nM
- IC50 (Histone deacetylase 4): 75900 nM
- IC50 (NCI-H460): 3900 nM
- IC50 (Histone deacetylase 8): 1760 nM
- IC50 (Histone deacetylase 2): 9490 nM
- IC50 (Histone deacetylase 7): 2510 nM
- IC50 (Histone deacetylase 1): 2030 nM
- IC50 [3]: 886 nM
